Laboratory results reported in ChEMBL document CHEMBL2390881, “Identification of M. tuberculosis thioredoxin reductase inhibitors based on high-throughput docking using constraints” (J Med Chem, 2013).

Tests used:
[1] = target: T1, Thioredoxin reductase (Mycobacterium tuberculosis) (UniProt P9WHH1); assay: Inhibition of Mycobacterium tuberculosis TrxR at 15 uM after 10 mins by microplate reader analysis
T1 sequence (whole entry): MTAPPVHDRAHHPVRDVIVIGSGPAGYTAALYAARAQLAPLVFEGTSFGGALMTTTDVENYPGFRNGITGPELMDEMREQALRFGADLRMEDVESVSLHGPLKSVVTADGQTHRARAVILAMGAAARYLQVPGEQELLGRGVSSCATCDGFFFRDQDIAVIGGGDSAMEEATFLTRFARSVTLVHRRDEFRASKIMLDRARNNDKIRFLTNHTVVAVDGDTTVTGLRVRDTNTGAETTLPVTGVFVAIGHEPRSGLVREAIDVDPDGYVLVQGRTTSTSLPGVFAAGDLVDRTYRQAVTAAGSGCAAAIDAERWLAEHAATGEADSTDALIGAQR
How it was run: (§1)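 MtTrxR, MtTrxB and MtTPx from M. tuberculosis, expressed in E. coli. Enzyme preincubated 10 min at 25 °C with 10 μM MtTrxB, 5 μM MtTPx, 225 μM NADPH and 0.06-45 μM compound in 50 mM HEPES pH 7.4, 1 mM EDTA. Started with 73 μM t-butylhydroperoxide. Initial NADPH oxidation rate read at 340 nm, 25 °C. Triplicates, outliers removed. IC50 by four-parameter fit, mean of ≥3 assays.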

[2] = target: T1, Thioredoxin reductase (Mycobacterium tuberculosis); assay: Inhibition of Mycobacterium tuberculosis TrxR at 5 uM after 10 mins by microplate reader analysis; how it was run: as §1
[3] = Selectivity index, ratio of IC50 for human TrxR to IC50 for Mycobacterium tuberculosis TrxR
How it was run: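 Estimated from HsTrxR inhibition at 100 μM (DTNB assay) and the MtTrxR IC50, assuming that ≤10% HsTrxR inhibition at 100 μM reflects an IC50 of >300 μM.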

[4] = target: T1, Thioredoxin reductase (Mycobacterium tuberculosis); assay: Inhibition of Mycobacterium tuberculosis TrxR at 45 uM after 10 mins by microplate reader analysis; how it was run: as §1
[5] = target: Thioredoxin reductase (Homo sapiens) (UniProt Q16881+Q9NNW7+Q86VQ6); assay: Inhibition of human TrxR at 100 uM by spectrophotometry; format: protein assay
How it was run: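 Human placenta TrxR1 (2.8 nM final) with 200 μM NADPH in 100 mM potassium phosphate, 2 mM EDTA, pH 7.4. Inhibitor added up to 100 μM final, then reaction started with 3 mM DTNB. Absorbance followed at 412 nm at 25 °C against inhibitor-free control. At least three independent experiments; apparent activation scored as no inhibition.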

[6] = target: T1, Thioredoxin reductase (Mycobacterium tuberculosis); assay: Inhibition of Mycobacterium tuberculosis TrxR at 1.67 uM after 10 mins by microplate reader analysis; how it was run: as §1
Thioredoxin reductase = target: T2, Thioredoxin reductase (Mycobacterium tuberculosis, UniProt P9WHH1); assay: Inhibition of Mycobacterium tuberculosis TrxR after 10 mins by microplate reader analysis; how it was run: as §1
T2 sequence (P9WHH1 whole entry): T1 sequence (whole entry)

| Structure (SMILES) | inhibition [1] [%] | inhibition [2] [%] | Ratio IC50 [3] | inhibition [4] [%] | inhibition [5] [%] | inhibition [6] [%] | IC50 (Thioredoxin reductase) [µM] |
| --- | --- | --- | --- | --- | --- | --- | --- |
| O=C(O)[C@H](Cc1cc2ccccc2[nH]1)NCc1c[nH]c2ccccc12 | 43.3 | 31.7 | > 10 | 31 | 10.4 | 26.7 | 30 |
| Nc1ccc(N2CCCCC2)cc1 | 35.7 | 17 | > 10 | 55 | 0 | 9.5 | 33.4 |
| NC1=C(c2nc(-c3ccccc3)cs2)C(=O)CN1c1ccc(S(N)(=O)=O)cc1 | 12.8 | 9.9 | > 2 | 25 | 0 | 8.4 | 200 |
| O=C(Nc1ccc(N2CCC(NCCOc3cccnc3)CC2)cc1)c1cnccn1 | 16.3 | 12 |  |  |  | 5 |  |
| Fc1cccc(Cl)c1CNc1ccc(N2CCCCC2)cc1 | 51.7 | 41.7 | > 10 | 58.7 | 4.6 | 30 | 15.3 |
| CC(c1c[nH]nc1-c1ccccc1)N1CCC(CCC(=O)Nc2ccccc2)CC1 (stereo not given) | 34.3 | 38 | > 20 | 29.8 | 0 | 29.7 | 15 |
| c1ccc2sc(CNc3ccc(N4CCCCC4)cc3)nc2c1 | 44.4 | 39.7 | > 10 | 67 | 17.1 | 24 | 15.8 |
| COc1ccc2nc(C)cc(Nc3ccc(O)cc3)c2c1 | 51.6 | 36 | > 8 | 68 | 31.6 | 25.6 | 12.5 |
| C=CCc1cccc(/C=N/NC(=O)CCC2C(=O)NN=C2C)c1O (stereo not given) | 31.7 | 31 | > 10 | 26 | 0 | 31.7 |  |
| Nc1nc(-c2cc3ccc(O)cc3oc2=O)cs1 | 19.7 | 17.3 | > 3 | 36.4 | 0 | 10.6 | 100 |
| O=C(COc1ccccc1)Nc1ccc(N2CCC(NCc3cccc(-n4cccn4)c3)CC2)cc1 | 18.2 | 16.9 |  | 22.1 |  | 11.2 |  |
| CSCCNC1CCN(c2ccc(NC(=O)CCCCc3ccccc3)cc2)CC1 | 33.7 | 29.7 | > 3 | 28 | 0 | 27 | 100 |
| O=C(CCCCc1ccccc1)Nc1ccc(N2CCC(NCCn3cccn3)CC2)cc1 | 17.5 | 14.7 |  | 24 |  | 12.3 |  |
